Results published in PMC7944986 (Journal for Immunotherapy of Cancer, 2021).
Entries after “also recorded” stand apart in the source; their conditions may differ.

Columns and labels:
Assay type in all cases: in vivo, human
[1] = Steady-state galunisertib plasma pharmacokinetics; details: for AUC / Cmax: human, plasma, oral, geometric mean (CV %), steady state; for AUC: AUC(0-tau)
[2] = test system: patients with recurrent or refractory metastatic pancreatic cancer; test: Dose finding, modified 3+3; details: co-administered with durvalumab 1500 mg Q4W; days 1–14 of a 28-day cycle
Method in brief: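 Oral galunisertib was given on days 1–14 in escalating cohorts of 50 mg once daily, then 50, 80 or 150 mg twice daily, with durvalumab infused IV over 60 min. Cohorts of three expanded to six after one DLT in cycle 1 (28 days). DLT criteria: grade 4 haematological AE, febrile neutropenia, grade 3–4 irAE or non-haematological AE, <75% planned dose, or >2-week delay. MTD: DLT in <2 of six; otherwise RP2D = maximum study dose.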

[3] = Durvalumab immunogenicity; details: durvalumab 1500 mg Q4W in combination with galunisertib

With Cc1cccc(-c2nn3c(c2-c2ccnc4ccc(C(N)=O)cc24)CCC3)n1 [Galunisertib, galunisertib] the “Time to maximum plasma concentration (mean concentration versus time profiles)” value ([1]; galunisertib 50, 80, and 150 mg two times per day) was ≤ 4 h, the AUC ([1]; tau=12 hours, galunisertib 50 mg two times per day + durvalumab 1500 mg Q4W) was 813 ng·h/mL and the AUC ([1]; tau=12 hours, galunisertib 80 mg two times per day + durvalumab 1500 mg Q4W) was 3150 ng·h/mL. The AUC ([1]; tau=12 hours, galunisertib 150 mg two times per day + durvalumab 1500 mg Q4W) was 6120 ng·h/mL, the AUC ([1]; tau=24 hours, galunisertib 50 mg one time per day + durvalumab 1500 mg Q4W) was 1630 ng·h/mL and the Cmax ([1]; galunisertib 50 mg one time per day + durvalumab 1500 mg Q4W) was 424 ng/mL. The Cmax ([1]; galunisertib 80 mg two times per day + durvalumab 1500 mg Q4W) was 612 ng/mL, the Cmax ([1]; galunisertib 150 mg two times per day + durvalumab 1500 mg Q4W) was 1070 ng/mL and the “Recommended phase II dose (RP2D) of galunisertib” value [2] was 150 mg two times per day.
For durvalumab, the “Anti-drug antibodies against durvalumab” value [3] was “No anti-drug antibodies against durvalumab were detected; also recorded: immunogenicity was not observed”.
